Assay [1] can be described thus: Binding affinity to avian pancreatic polypeptide containing bipartite tetracysteine motif at 25 nM. Summed up:
(§1)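 Fluorescence titration: 25 nM FlAsH or ReAsH titrated with increasing synthetic peptide or protein domain in 100 mM Tris-HCl pH 7.8 with 3.5 mM TCEP, 1 mM EDT, 1 mM EDTA. Emission read at 530 ± 12.5 nm (FlAsH) or 630 ± 17.5 nm (ReAsH) after reaching equilibrium, tracked over time. Apparent Kd taken from intensity versus concentration. Points are means of ≥3 independent titrations ± s.d.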

Assay [2] can be described thus: Binding affinity to avian pancreatic polypeptide containing bipartite tetracysteine motif at 100 nM. The note with it: filed as agonist.
Assay [3] is described as follows: Binding affinity to alpha helix of avian pancreatic polypeptide by circular dichroism spectroscopy. The method, boiled down:
(§2)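 CD spectra recorded at 25 °C in 10 mM sodium phosphate pH 7.0 with no competing dithiols. Protein at 10 μM (aPP, Zip4) or 20 μM (GCN4, Jun); unmodified peptides and their FlAsH complexes. Three wavelength scans at 50 nm min-1 averaged, buffer-only background subtracted.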

A short description of assay [4]: Binding affinity to avian pancreatic polypeptide containing bipartite tetracysteine motif. Summed up:
as §1

Assay [5] relates to HeLa. As to the kind of experiment: Binding affinity to eGFP-tagged avian pancreatic polypeptide expressed in human HeLa cells at 500 nM after 10 hrs by FRET assay. Format: cell-based.
The test system of assay [6] is HeLa. As to the kind of experiment: Binding affinity to eGFP-tagged avian pancreatic polypeptide expressed in human HeLa cells at 100 uM after 30 mins by FRET assay. The assay is classed as cell-based.
Assay [7] relates to HeLa. As to the kind of experiment: Binding affinity to eGFP-tagged avian pancreatic polypeptide expressed in human HeLa cells by flow cytometry. The assay is classed as cell-based. Summed up: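 Live HeLa cells transiently expressing eGFP fusions (aPP C-terminal or GCN4 N-terminal to eGFP) or eGFP alone. Stained 30 min with 500 nM ReAsH-EDT2 plus 100 μM EDT in phenol red-free, serum-free DMEM with 2 mM L-glutamine. PBS wash, then 0.75 mM BAL 30 min. Cells trypsinized and run by flow cytometry: eGFP 488 nm laser, 530 ± 15 nm; ReAsH 568 nm laser, 610 ± 10 nm. Mean ReAsH intensity plotted per log unit of eGFP.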
In general terms: In flow cytometry, cells or beads pass a laser one at a time.

Assay [8] can be described thus: Binding affinity to c-Jun L20P mutant at 25 degC by circular dichroism spectroscopy. (CD spectra are sensitive to the conformation of chiral molecules.)
Assay [9] in a line: Binding affinity to c-Jun homodimer L20P mutant containing bipartite tetracysteine motif. Summed up: as §1
Assay [10] can be described thus: Binding affinity to tryptophan Zip4 polypeptide containing bipartite tetracysteine motif at 25 nM. Summed up:
as §1

The nature of assay [11]: Binding affinity to tryptophan Zip4 polypeptide containing bipartite tetracysteine motif at 100 nM.
The nature of assay [12]: Binding affinity to beta sheet structure of tryptophan Zip4 polypeptide by circular dichroism spectroscopy. The method, boiled down: as §2
A short description of assay [13]: Binding affinity to tryptophan Zip4 polypeptide containing bipartite tetracysteine motif. The method, boiled down:
as §1

Assay [14] can be described thus: Binding affinity to alpha helix of avian pancreatic polypeptide F24/Y31P mutant by circular dichroism spectroscopy. Summed up: as §2
A short description of assay [15]: Binding affinity to avian pancreatic polypeptide F24/Y31P mutant. Summed up:
as §1

The nature of assay [16]: Binding affinity to beta sheet of tryptophan Zip4 polypeptide W916A mutant by circular dichroism spectroscopy. Summed up:
as §2

Assay [17] in a line: Binding affinity to tryptophan Zip4 polypeptide W916A mutant containing bipartite tetracysteine motif. The method, boiled down:
as §1

“And” between values parts separate entries of the source, which are not always exact repeats. Equal entries are not always repeated. The source made the active and inactive calls. The rule behind the calls is not given here. Peptide text beside a SMILES is read from it.

`CC[C@H](C)[C@H](NC(=O)[C@H](CC(C)C)NC(=O)[C@H](CC(=O)O)NC(=O)[C@H](CCC(=O)O)NC(=O)[C@@H](NC(=O)[C@@H]1CCCN1C(=O)[C@H](C)NC(=O)[C@H](CC(=O)O)NC(=O)[C@H](CC(=O)O)NC(=O)CNC(=O)[C@@H]1CCCN1C(=O)[C@H](Cc1ccc(O)cc1)NC(=O)[C@@H](NC(=O)[C@@H]1CCCN1C(=O)[C@H](CCC(N)=O)NC(=O)[C@H](CO)NC(=O)[C@@H]1CCCN1C(=O)[C@H](CS)NC(=O)[C@H](CS)NC(=O)[C@H](CC(N)=O)NC(=O)[C@H](CC(C)C)NC(=O)[C@H](Cc1ccccc1)NC(C)=O)[C@H](C)O)C(C)C)C(=O)N[C@@H](CCCNC(=N)N)C(=O)N[C@@H](Cc1ccccc1)C(=O)N[C@@H](Cc1ccc(O)cc1)C(=O)N[C@@H](CC(=O)O)C(=O)N[C@@H](CC(N)=O)C(=O)N[C@@H](CC(C)C)C(=O)N[C@@H](CCC(N)=O)C(=O)N[C@@H](CCC(N)=O)C(=O)N[C@@H](Cc1ccc(O)cc1)C(=O)N[C@@H](CC(C)C)C(=O)N[C@@H](CC(N)=O)C(=O)N[C@H](C(=O)N[C@@H](CS)C(=O)N[C@@H](CS)C(=O)N[C@@H](CCSC)C(=O)N[C@@H](CCC(=O)O)C(=O)N1CCC[C@H]1C(N)=O)C(C)C`: the result in [1], in assay [5], in [6] and in assay [7] was Active. Also, the Activity entry in assay [2] is “Agonist”. In [3], the outcome was inactive. The Kapp in [4] was 5.8 µM and 3.4 µM.

For the compound `CC[C@H](C)[C@H](NC(=O)[C@H](CCCNC(=N)N)NC(=O)[C@H](Cc1c[nH]c2ccccc12)NC(C)=O)C(=O)N[C@@H](C)C(=O)N[C@@H](CCCNC(=N)N)C(=O)N[C@@H](CC(C)C)C(=O)N[C@@H](CCC(=O)O)C(=O)N[C@@H](CCC(=O)O)C(=O)N[C@@H](CCCCN)C(=O)N[C@H](C(=O)N[C@@H](CCCCN)C(=O)N[C@H](C(=O)N[C@@H](CC(C)C)C(=O)N[C@@H](CCCCN)C(=O)N[C@@H](C)C(=O)N[C@@H](CCC(N)=O)C(=O)N[C@@H](CC(N)=O)C(=O)N[C@@H](CO)C(=O)N[C@@H](CCC(=O)O)C(=O)N1CCC[C@H]1C(=O)N[C@@H](C)C(=O)N[C@@H](CO)C(=O)N[C@H](C(=O)N[C@@H](C)C(=O)N[C@@H](CC(N)=O)C(=O)N[C@@H](CCSC)C(=O)N[C@@H](CC(C)C)C(=O)N[C@@H](CCCNC(=N)N)C(=O)N[C@@H](CCC(=O)O)C(=O)N[C@@H](CCC(N)=O)C(=O)N[C@H](C(=O)N[C@@H](C)C(=O)N[C@@H](CCC(N)=O)C(=O)N[C@@H](CC(C)C)C(=O)N[C@@H](CCCCN)C(=O)N[C@@H](CCC(N)=O)C(=O)N[C@@H](CCCCN)C(=O)N[C@H](C(=O)N[C@@H](CS)C(=O)N[C@@H](CS)C(N)=O)C(C)C)C(C)C)[C@@H](C)O)[C@@H](C)O)C(C)C` (Ac-WRIARLEEKVKTLKAQNSEPASTANMLREQVAQLKQKVCC-NH2), the outcome in assay [8] was inactive. The Kapp in assay [9] is > 111 µM.

Turning to `CSCC[C@H](NC(=O)[C@H](CS)NC(=O)[C@H](CS)NC(=O)[C@@H](NC(=O)[C@H](Cc1c[nH]c2ccccc12)NC(=O)[C@@H](NC(=O)[C@H](Cc1c[nH]c2ccccc12)NC(=O)[C@@H](NC(=O)[C@H](CCCCN)NC(=O)[C@@H](NC(=O)[C@H](C)NC(=O)[C@H](CC(=O)O)NC(=O)[C@H](CC(=O)O)NC(=O)[C@H](Cc1c[nH]c2ccccc12)NC(=O)[C@@H](NC(=O)[C@H](Cc1c[nH]c2ccccc12)NC(=O)[C@H](CCC(=O)O)NC(=O)[C@H](CS)NC(=O)[C@H](CS)NC(=O)[C@H](CC(N)=O)NC(=O)[C@H](CC(C)C)NC(=O)[C@H](Cc1ccccc1)NC(C)=O)[C@@H](C)O)[C@@H](C)O)[C@@H](C)O)[C@@H](C)O)[C@@H](C)O)C(=O)N[C@@H](CCC(=O)O)C(=O)N1CCC[C@H]1C(N)=O` (Ac-FLNCCEWTWDDATKTWTWTCCMEP-NH2), the result in [10] and in assay [11] was Active. Moreover, in assay [12], the outcome was inactive. Further, the Kapp in [13] is 0.62 µM and 0.38 µM.

As to `CC[C@H](C)[C@H](NC(=O)[C@H](CC(C)C)NC(=O)[C@H](CC(=O)O)NC(=O)[C@H](CCC(=O)O)NC(=O)[C@@H](NC(=O)[C@@H]1CCCN1C(=O)[C@H](C)NC(=O)[C@H](CC(=O)O)NC(=O)[C@H](CC(=O)O)NC(=O)CNC(=O)[C@@H]1CCCN1C(=O)[C@H](Cc1ccc(O)cc1)NC(=O)[C@@H](NC(=O)[C@@H]1CCCN1C(=O)[C@H](CCC(N)=O)NC(=O)[C@H](CO)NC(=O)[C@@H]1CCCN1C(=O)[C@H](CS)NC(=O)[C@H](CS)NC(=O)[C@H](CC(N)=O)NC(=O)[C@H](CC(C)C)NC(=O)[C@H](Cc1ccccc1)NC(C)=O)[C@H](C)O)C(C)C)C(=O)N[C@@H](CCCNC(=N)N)C(=O)N1CCC[C@H]1C(=O)N[C@@H](Cc1ccc(O)cc1)C(=O)N[C@@H](CC(=O)O)C(=O)N[C@@H](CC(N)=O)C(=O)N[C@@H](CC(C)C)C(=O)N[C@@H](CCC(N)=O)C(=O)N[C@@H](CCC(N)=O)C(=O)N1CCC[C@H]1C(=O)N[C@@H](CC(C)C)C(=O)N[C@@H](CC(N)=O)C(=O)N[C@H](C(=O)N[C@@H](CS)C(=O)N[C@@H](CS)C(=O)N[C@@H](CCSC)C(=O)N[C@@H](CCC(=O)O)C(=O)N1CCC[C@H]1C(N)=O)C(C)C`, the result in [14] was inactive. The Kapp in assay [15] is 65 µM and 72 µM.

Regarding `CSCC[C@H](NC(=O)[C@H](CS)NC(=O)[C@H](CS)NC(=O)[C@@H](NC(=O)[C@H](Cc1c[nH]c2ccccc12)NC(=O)[C@@H](NC(=O)[C@H](C)NC(=O)[C@@H](NC(=O)[C@H](CCCCN)NC(=O)[C@@H](NC(=O)[C@H](C)NC(=O)[C@H](CC(=O)O)NC(=O)[C@H](CC(=O)O)NC(=O)[C@H](C)NC(=O)[C@@H](NC(=O)[C@H](Cc1c[nH]c2ccccc12)NC(=O)[C@H](CCC(=O)O)NC(=O)[C@H](CS)NC(=O)[C@H](CS)NC(=O)[C@H](CC(N)=O)NC(=O)[C@H](CC(C)C)NC(=O)[C@H](Cc1ccccc1)NC(C)=O)[C@@H](C)O)[C@@H](C)O)[C@@H](C)O)[C@@H](C)O)[C@@H](C)O)C(=O)N[C@@H](CCC(=O)O)C(=O)N1CCC[C@H]1C(N)=O` (Ac-FLNCCEWTADDATKTATWTCCMEP-NH2), the result in [16] was inactive. Further, in assay [17], the Kapp was 38 µM and 13 µM.
